Compound activity from PubChem BioAssay.
eIF4E 4G PPI = eIF4E–eIF4G protein interaction inhibitors, primary screen, biochemical, uHTS, TR-FRET, eIF4GI fragment; Eukaryotic translation initiation factor 4E (Mus musculus) + Eukaryotic translation …; TR-FRET eIF4E-eIF4GI(517-606) binding, 2 h; inhibition, % at 21.7 µM; 0.37% of 220,000 active;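 further: 0% = full FRET control wells and 100% = background wells lacking eIF4GI fragment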
Target sequence (P63073 whole entry, looked up, the tested form may be a part): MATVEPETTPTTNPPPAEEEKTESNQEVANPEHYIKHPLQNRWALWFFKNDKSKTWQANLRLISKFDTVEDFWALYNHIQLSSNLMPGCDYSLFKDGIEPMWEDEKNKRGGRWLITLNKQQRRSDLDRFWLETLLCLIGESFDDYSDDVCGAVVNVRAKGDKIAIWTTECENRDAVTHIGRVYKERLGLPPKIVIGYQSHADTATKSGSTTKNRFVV
Target sequence (Q04637 whole entry, looked up, the tested form may be a part): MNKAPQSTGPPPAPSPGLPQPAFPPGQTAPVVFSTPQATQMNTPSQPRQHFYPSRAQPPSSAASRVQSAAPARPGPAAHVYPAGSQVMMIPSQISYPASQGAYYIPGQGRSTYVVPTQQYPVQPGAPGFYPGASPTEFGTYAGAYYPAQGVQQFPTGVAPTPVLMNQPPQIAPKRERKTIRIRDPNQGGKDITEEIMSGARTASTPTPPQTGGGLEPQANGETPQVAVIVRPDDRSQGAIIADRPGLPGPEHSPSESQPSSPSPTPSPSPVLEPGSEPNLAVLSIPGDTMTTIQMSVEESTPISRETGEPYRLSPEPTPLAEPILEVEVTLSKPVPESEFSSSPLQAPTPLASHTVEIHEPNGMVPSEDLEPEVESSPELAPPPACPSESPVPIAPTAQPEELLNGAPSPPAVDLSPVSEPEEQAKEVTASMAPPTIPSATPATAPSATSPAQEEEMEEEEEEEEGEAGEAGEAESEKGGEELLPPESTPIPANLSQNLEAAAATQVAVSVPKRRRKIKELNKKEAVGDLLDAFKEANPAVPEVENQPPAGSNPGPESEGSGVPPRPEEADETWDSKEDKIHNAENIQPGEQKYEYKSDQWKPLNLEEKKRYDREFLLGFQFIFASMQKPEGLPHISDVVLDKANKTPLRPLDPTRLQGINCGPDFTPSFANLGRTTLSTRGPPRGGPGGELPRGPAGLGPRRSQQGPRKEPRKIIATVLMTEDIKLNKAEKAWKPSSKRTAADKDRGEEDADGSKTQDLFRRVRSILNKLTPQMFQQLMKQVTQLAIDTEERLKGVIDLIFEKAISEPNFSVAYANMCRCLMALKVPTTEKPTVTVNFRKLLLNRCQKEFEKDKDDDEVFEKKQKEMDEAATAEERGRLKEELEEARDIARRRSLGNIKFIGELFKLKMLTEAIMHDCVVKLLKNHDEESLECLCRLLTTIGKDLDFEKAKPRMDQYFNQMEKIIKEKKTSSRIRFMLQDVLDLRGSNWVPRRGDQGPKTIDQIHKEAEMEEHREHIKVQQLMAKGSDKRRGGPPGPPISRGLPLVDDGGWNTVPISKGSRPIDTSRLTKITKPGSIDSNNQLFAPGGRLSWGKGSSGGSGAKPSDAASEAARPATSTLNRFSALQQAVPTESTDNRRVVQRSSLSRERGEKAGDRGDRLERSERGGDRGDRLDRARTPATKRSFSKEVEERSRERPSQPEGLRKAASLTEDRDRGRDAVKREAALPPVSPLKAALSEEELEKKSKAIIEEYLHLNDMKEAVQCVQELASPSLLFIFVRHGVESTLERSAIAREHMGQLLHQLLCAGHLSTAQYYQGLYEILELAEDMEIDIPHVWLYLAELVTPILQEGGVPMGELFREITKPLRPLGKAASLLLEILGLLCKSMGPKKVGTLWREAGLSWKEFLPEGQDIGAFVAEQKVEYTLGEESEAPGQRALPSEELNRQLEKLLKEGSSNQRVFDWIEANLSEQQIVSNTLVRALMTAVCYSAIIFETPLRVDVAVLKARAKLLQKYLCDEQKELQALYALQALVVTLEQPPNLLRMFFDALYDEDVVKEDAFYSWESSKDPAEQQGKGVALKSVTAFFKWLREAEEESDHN
14-3-3 Bad PPI = inhibitors of 14-3-3 zeta/Bad binding, primary screen, biochemical, TR-FRET, bovine 14-3-3 zeta; 0.71% of 220,000 active; 14-3-3 protein zeta/delta (Bos taurus), P63103; TR-FRET 14-3-3zeta/Dy647-pBad peptide displacement, 1 h; inhibition, % at 21.7 µM;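 active means inhibition above about 70%, limit read from the data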;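 further: 0% = full 14-3-3 plus peptide FRET controls and 100% = background without 14-3-3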
SUMO HTRF inh = inhibitors of in vitro SUMOylation cascade, primary screen, biochemical, HTRF, uHTS; SUMO-conjugating enzyme UBC9 (Homo sapiens), P63279; HTRF SUMOylation assay, SAE1/SAE2 + UBC9; inhibition, % at 35 µM; 0.36% of 290,000 active; AID 2006, 2009; in the data active means inhibition above about 50%, passing the limit was not always enough
p47phox inh = p47phox/p22phox peptide binding inhibitors, primary screen, biochemical, uHTS, NADPH oxidase regulatory subunit; fluorescence polarization, 2 h; inhibition, % at 24.7 µM; 0.53% of 220,000 active; AID 1274, 2008;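 further: 0% = p47phox with labelled peptide and 100% = labelled peptide alone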
Tb MetRS inh = T. brucei MetRS inhibitors, primary screen, biochemical, luminescence. methionyl-tRNA synthetase (Trypanosoma brucei brucei). purified T. brucei MetRS, ATP depletion, Kinase-Glo luminescence. inhibition, % at 11.9 µM. 0.4% of 360,000 active. AID 624268, 2012;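 active means inhibition above a per-plate cutoff of the control wells' mean inhibition plus 3 SD, cut at about 5.5% in these data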;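 further: 0% = DMSO wells median and 100% = median of wells with control inhibitor compound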
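assay system = parasite MetRS enzyme | timing = 15 min preincubation, 2 h reaction, all 25 °C | evaluation = percent inhibition relative to median high and low control wells | medium = HEPES buffer containing pyrophosphatase, BSA, spermine, DTT | compound = single dose, 11.9 µM final nominal, 0.9% final DMSO | detection = Kinase-Glo luminescence, ATP depletion format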
p97 inhibitor = inhibitors of human p97 ATPase, primary screen, biochemical | Transitional endoplasmic reticulum ATPase (Homo sapiens), P55072 | recombinant p97 ATPase, Kinase-Glo ATP luminescence, 3 h | inhibition, % at 8 µM | 0.42% of 220,000 active | AID 1481, 2009; in the data active means inhibition above about 15%;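 further: 0% = DMSO vehicle and 100% = wells lacking enzyme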
The depositor's hits bear a star; · = no result given; + = active, no number; ! = not confirmed by another sample; [ ] = remark or other dose. Compounds with a hit are over-represented: about 1.6% of the library has one in this group of screens.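 How the source made its calls, unless noted: active means inhibition above about 30% (limit read from the data); inactive means the rest.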

SMILES	eIF4E 4G PPI	14-3-3 Bad PPI	SUMO HTRF inh	p47phox inh	Tb MetRS inh	p97 inhibitor
N#C/C(=C\c1ccc(N2CCCCC2)o1)C(=O)Nc1cccc(Br)c1	-2	-24	21	37*	-1	3
Cc1nn(C)c(C)c1CN(C(=O)C1CCC(=O)N(C2CCCCCC2)C1)C(C)C (centres undefined)	·	·	-8	·	0	·
COCCNC(=O)c1onc(CSc2cc(C)ccc2C)c1C(=O)O	0	78*	-18	-5	0	2
Cc1cccc(C(=O)N2CCCC(N3CCN(c4ccc(F)cc4)CC3)C2)n1 (centres undefined)	·	·	6	·	0	·
O=C(N/N=C\c1cn[nH]c1-c1ccc(Cl)cc1)c1cccs1	-2	0	52*	-7	0	8
Cc1cc(Br)ccc1NCc1ccccn1	7	76*	-23	-2	-1	0
CSc1cccc(NC(=S)N(CCCN2CCCC2)Cc2cccn2Cc2ccc(Cl)cc2)c1	9	36	-14	32*	2	0
COc1ccc(-c2c(C)nn3c(N)c(C#N)cnc23)cc1OC	38*	-5	7	-8	0	8
COc1ccc(C(=O)N(NC(=O)Oc2ccccc2)C(C)(C)C)cc1	6	3	16	6	-1	4
CCOCCn1c(CN2CCN(C)CC2)nc2c1c(=O)n(C)c(=O)n2C	90*	-4	6	4	0	·
CCc1ccc(S(=O)(=O)N2CCN(C(=O)C3CCN(C(C)=O)CC3)CC2)cc1	·	·	15	·	0	·
Cc1nc(SCc2nc3ccc([N+](=O)[O-])cc3[nH]2)c2oc3ccccc3c2n1	·	·	·	·	-1	·
N#C/C(=C\Nc1ccc2cn[nH]c2c1)c1nc(-c2ccccc2)cs1	16	86*	45	-54	-1	7
CCCCCCOc1ccc(-c2ccc(C#N)cn2)cc1	3	-4	-4	-2	0	5
CN1CCN(CC(=O)Nc2ccc(OCc3ccccc3)cc2)CC1	-6	87*	9	-1	·	-2
O=C(Nc1ccc(Oc2ccccc2)cc1)C1CCN(c2ncccn2)CC1	-3	79*	21	-14	0	-7
COC(=O)C1=C(C)N(Cc2ccc(OC)cc2)C(=O)C1	-6	14	6	4	0	0
Clc1ccccc1-c1ccc(CN2CCN(c3ccccc3)CC2)o1	-9	73*	11	9	0	-10
c1ccc2[nH]c(-c3ccncc3)nc2c1	2	2	36	30*!	1	8
Cn1c(=O)c(C(=O)CN2CCCCCC2)c(N)n(Cc2ccccc2)c1=O	2	-8	8	-8	0	4
Cc1ccc(Cn2nnnc2CN2CCC(NC(=O)c3ccc(Br)cc3)CC2)cc1	3	-4	11	-17	-1	-1
COC(=O)[C@]12CCCCC=C1N(CCc1ccc(OC)c(OC)c1)C(=O)[C@H](CC(=O)NCCCCc1ccccc1)C2	·	·	·	·	0	·
COc1ccc(CN2CCN(S(=O)(=O)c3ccc(F)cc3)CC2)cc1OC	-3	70*	-4	-4	-1	3
COc1ccc(C(=O)NC(=S)Nc2ccc(Cc3ccncc3)cc2)cc1	-1	81*	5	-21	0	0
CCc1c(C)c(C#N)c2[nH]c3ccccc3n2c1=S	33*	-15	28	30*	0	14
SMILES	eIF4E 4G PPI	14-3-3 Bad PPI	SUMO HTRF inh	p47phox inh	Tb MetRS inh	p97 inhibitor
CC(C)n1c(=O)[nH][nH]c1=S	28	-2	9	43*	0	6
COC(=O)C(C(=O)OC)c1ncccc1[N+](=O)[O-]	6	85*	2	-3	0	-1
Cc1cccc(Nc2ncnc3ccccc23)c1	8	73*	14	-7	0	-1
CC1=CC(=O)C=CC1=Nc1ccc(N(C)C)cc1	·	·	·	·	0	·
CCOC(=O)c1sc2nc3c(SCCC#N)cc(C(=O)c4cc(F)ccc4O)cn3c(=O)c2c1C	10	-18	29	-107	0	2
CCCOC(=O)c1cc(-c2ccc(/C=C3/C(=O)N(C)C(=O)C(C#N)=C3C)o2)ccc1Cl	·	·	·	·	0	1
COc1ccc(CC(N)c2csc(Nc3cc(NCc4ccco4)ncn3)n2)cc1 (centres undefined)	·	·	·	·	0	·
O=C(Cc1ccccc1)N(c1ccc(F)cc1)C1C=CS(=O)(=O)C1 (centres undefined)	-11	3	-2	5	-1	1
O=C(CN(C(=O)CNS(=O)(=O)c1ccccc1)C1CCCC1)NCC1CCCO1 (centres undefined)	-4	0	16	10	0	4
Cc1sc(NC(=O)CSc2n[nH]c(N)n2)c(C#N)c1C	·	·	·	·	0	·
O=C(CC1SC(=Nc2ccccc2)N(CCc2ccccn2)C1=O)Nc1ccc(F)cc1 (centres undefined)	7	1	-18	-18	0	-2
CN(C)c1oc(/C=C/c2cccs2)nc1S(=O)(=O)c1ccccc1	·	·	3	·	0	·
COc1ccccc1N1CCN(C(=O)CCCN2C(=O)c3cccc4cccc(c34)C2=O)CC1	1	1	14	-8	1	1
O=S(=O)(c1ccccc1)N1CCN(Cc2cccc(Cl)c2)CC1	-3	72*	-3	-10	0	-1
CCCCC(C(=O)OCC)C(N)Cc1ccc(F)cc1 (centres undefined)	-3	4	74*	20	-1	0
F[B-](F)(F)COc1ccccc1	·	·	·	·	-1	·
O=[N+]([O-])c1ccc2c(c1)N([O-])C1(CCCCC1)[N+]2=O	5	0	54*	12	·	6
